Source: ChEMBL document CHEMBL5724801, “EUbOPEN Chemogenomics Library - Multiplex” (2024)
Several values for one entry are separate records, joined by “and”; a condition that tells them apart may be missing. Equal entries are not always repeated.

Tested on: U2OS
Experiment: Multiplex assay against U2OS
Assay type: toxicity, cell-based
Conditions: human
Procedure, shortened: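 With compound added, live cells were imaged on a CQ1 microscope at 37°C and 5% CO2; staining with Hoechst33342, BioTracker Green Microtubule Cytoskeleton Dye, MitoTracker Red and Annexin V Alexa Fluor 680 had been done at seeding. The CellPathfinder machine-learning gating scheme split cells into Hoechst high-intensity objects or normal cells, normal cells into healthy, pyknosed or fragmented nuclei, and pyknosed cells into mitotic or apoptotic. The tubulin, mitochondrial-mass and membrane-permeability phenotypes are per cents of healthy-nucleus cells.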

[1] = 12 h, 1 µM, compound concentration 1 uM
[2] = 12 h, 10 µM, compound concentration 10 uM
[3] = 24 h, 1 µM, compound concentration 1 uM
[4] = 24 h, 10 µM, compound concentration 10 uM
[5] = 48 h, 1 µM, compound concentration 1 uM
[6] = 48 h, 10 µM, compound concentration 10 uM

CC(=O)NCC(=O)N1[C@@H]2CC[C@H]1c1ccc(Nc3ncc(C(F)(F)F)c(NC4CCC4)n3)cc12 [PF-03814735]
Population Apoptotic (%) [1]: 43.59% and 56.25%
Population Fragmented Nuclei (%) [1]: 3.86% and 3.61%
Population Healthy Nuclei (%) [1]: 82.46% and 86.75%
Population Hoechst High Intensity Objects (%) [1]: 0%
Population Membrane Permeable-Phenotype (%) [1]: 2.55% and 3.47%
Population Mitochondria Different-Phenotype (%) [1]: 0% and 6.25%
Population Mitotic Cells (%) [1]: 56.41% and 43.75%
Population Normal (%) [1]: 100%
Population Pyknosed Nuclei (%) [1]: 13.68% and 9.64%
Population Tubulin-Different-Phenotype (%) [1]: 2.55% and 1.39%
Total Cell Count [1]: 285 and 166
Population Apoptotic (%) [2]: 36.84% and 50%
Population Fragmented Nuclei (%) [2]: 4.71% and 6.5%
Population Healthy Nuclei (%) [2]: 58.45% and 47.97%
Population Hoechst High Intensity Objects (%) [2]: 0.28% and 0%
Population Membrane Permeable-Phenotype (%) [2]: 5.69% and 15.25%
Population Mitotic Cells (%) [2]: 63.16% and 50%
Population Normal (%) [2]: 99.72% and 100%
Population Pyknosed Nuclei (%) [2]: 36.84% and 45.53%
Population Tubulin-Different-Phenotype (%) [2]: 7.58% and 8.47%
Total Cell Count [2]: 362 and 123
Population Apoptotic (%) [3]: 52.86% and 55.56%
Population Fragmented Nuclei (%) [3]: 3.18% and 2.94%
Population Healthy Nuclei (%) [3]: 72.08% and 75.88%
Population Hoechst High Intensity Objects (%) [3]: 0.35% and 0%
Population Membrane Permeable-Phenotype (%) [3]: 1.96% and 5.43%
Population Mitochondria Different-Phenotype (%) [3]: 0% and 7.75%
Population Mitotic Cells (%) [3]: 47.14% and 44.44%
Population Normal (%) [3]: 99.65% and 100%
Population Pyknosed Nuclei (%) [3]: 24.73% and 21.18%
Population Tubulin-Different-Phenotype (%) [3]: 0.49% and 3.88%
Total Cell Count [3]: 284 and 170
Population Apoptotic (%) [4]: 67.23% and 80%
Population Fragmented Nuclei (%) [4]: 5.92% and 4.1%
Population Healthy Nuclei (%) [4]: 27.04% and 26.23%
Population Hoechst High Intensity Objects (%) [4]: 0% and 0.81%
Population Membrane Permeable-Phenotype (%) [4]: 10.42% and 12.5%
Population Mitotic Cells (%) [4]: 32.77% and 20%
Population Normal (%) [4]: 100% and 99.19%
Population Pyknosed Nuclei (%) [4]: 67.04% and 69.67%
Total Cell Count [4]: 355 and 123
Population Apoptotic (%) [5]: 69.39% and 73.33%
Population Fragmented Nuclei (%) [5]: 2.78% and 6.88%
Population Healthy Nuclei (%) [5]: 63.19% and 55.62%
Population Hoechst High Intensity Objects (%) [5]: 0.69% and 0%
Population Membrane Permeable-Phenotype (%) [5]: 3.85% and 7.87%
Population Mitochondria Different-Phenotype (%) [5]: 0% and 15.73%
Population Mitotic Cells (%) [5]: 30.61% and 26.67%
Population Normal (%) [5]: 99.31% and 100%
Population Pyknosed Nuclei (%) [5]: 34.03% and 37.5%
Population Tubulin-Different-Phenotype (%) [5]: 6.04% and 10.11%
Total Cell Count [5]: 290 and 160
Population Apoptotic (%) [6]: 78.97% and 93.41%
Population Fragmented Nuclei (%) [6]: 6.71% and 1.74%
Population Healthy Nuclei (%) [6]: 14.29% and 19.13%
Population Hoechst High Intensity Objects (%) [6]: 0%
Population Membrane Permeable-Phenotype (%) [6]: 18.37% and 31.82%
Population Mitochondria Different-Phenotype (%) [6]: 14.29% and 4.55%
Population Normal (%) [6]: 100%
Population Pyknosed Nuclei (%) [6]: 79.01% and 79.13%
Total Cell Count [6]: 343 and 115

CN1CCN(c2cc(-c3ccccc3)nc(N)n2)CC1
Population Apoptotic (%) [1]: 80% and 62%
Population Fragmented Nuclei (%) [1]: 32% and 17%
Population Healthy Nuclei (%) [1]: 61% and 76%
Population Hoechst High Intensity Objects (%) [1]: 2% and 1%
Population Membrane Permeable-Phenotype (%) [1]: 5% and 7%
Population Mitochondria Different-Phenotype (%) [1]: 2% and 5%
Population Mitotic Cells (%) [1]: 20% and 37%
Population Normal (%) [1]: 97% and 98%
Population Pyknosed Nuclei (%) [1]: 6% and 5%
Population Tubulin-Different-Phenotype (%) [1]: 2% and 11%
Total Cell Count [1]: 235 and 141
Population Apoptotic (%) [2]: 86% and 73%
Population Healthy Nuclei (%) [2]: 63% and 80%
Population Hoechst High Intensity Objects (%) [2]: 0% and 1%
Population Membrane Permeable-Phenotype (%) [2]: 5% and 10%
Population Mitochondria Different-Phenotype (%) [2]: 3%
Population Mitotic Cells (%) [2]: 13% and 26%
Population Normal (%) [2]: 99% and 98%
Population Pyknosed Nuclei (%) [2]: 6% and 10%
Population Tubulin-Different-Phenotype (%) [2]: 3% and 7%
Total Cell Count [2]: 252 and 139
Population Apoptotic (%) [3]: 86% and 80%
Population Fragmented Nuclei (%) [3]: 25% and 21%
Population Healthy Nuclei (%) [3]: 65% and 73%
Population Hoechst High Intensity Objects (%) [3]: 1%
Population Membrane Permeable-Phenotype (%) [3]: 7% and 6%
Population Mitochondria Different-Phenotype (%) [3]: 1%
Population Mitotic Cells (%) [3]: 13% and 20%
Population Normal (%) [3]: 98%
Population Pyknosed Nuclei (%) [3]: 8% and 5%
Population Tubulin-Different-Phenotype (%) [3]: 4% and 9%
Total Cell Count [3]: 278 and 177
Population Apoptotic (%) [4]: 100% and 81%
Population Fragmented Nuclei (%) [4]: 23% and 12%
Population Healthy Nuclei (%) [4]: 69% and 80%
Population Hoechst High Intensity Objects (%) [4]: 1% and 2%
Population Membrane Permeable-Phenotype (%) [4]: 9% and 4%
Population Mitochondria Different-Phenotype (%) [4]: 3% and 4%
Population Mitotic Cells (%) [4]: 0% and 18%
Population Normal (%) [4]: 98% and 97%
Population Pyknosed Nuclei (%) [4]: 6%
Population Tubulin-Different-Phenotype (%) [4]: 7% and 2%
Total Cell Count [4]: 287 and 166
Population Apoptotic (%) [5]: 83% and 69%
Population Fragmented Nuclei (%) [5]: 21% and 19%
Population Healthy Nuclei (%) [5]: 69% and 75%
Population Hoechst High Intensity Objects (%) [5]: 2% and 3%
Population Membrane Permeable-Phenotype (%) [5]: 5%
Population Mitochondria Different-Phenotype (%) [5]: 1% and 2%
Population Mitotic Cells (%) [5]: 16% and 30%
Population Normal (%) [5]: 97% and 96%
Population Pyknosed Nuclei (%) [5]: 9% and 5%
Population Tubulin-Different-Phenotype (%) [5]: 2% and 7%
Total Cell Count [5]: 409 and 267
Population Apoptotic (%) [6]: 100% and 88%
Population Fragmented Nuclei (%) [6]: 19% and 11%
Population Healthy Nuclei (%) [6]: 71% and 78%
Population Hoechst High Intensity Objects (%) [6]: 1%
Population Membrane Permeable-Phenotype (%) [6]: 5% and 2%
Population Mitochondria Different-Phenotype (%) [6]: 3%
Population Mitotic Cells (%) [6]: 0% and 12%
Population Normal (%) [6]: 98%
Population Pyknosed Nuclei (%) [6]: 8% and 10%
Population Tubulin-Different-Phenotype (%) [6]: 6% and 1%
Total Cell Count [6]: 420 and 254

CC(=O)O[C@H]1C(=O)[C@@]2(C)[C@H]([C@H](OC(=O)c3ccccc3)[C@]3(O)C[C@H](OC(=O)[C@H](O)[C@@H](NC(=O)c4ccccc4)c4ccccc4)C(C)=C1C3(C)C)[C@]1(OC(C)=O)CO[C@@H]1C[C@@H]2O [PACLITAXEL]
Population Apoptotic (%) [2]: 64% and 71%
Population Fragmented Nuclei (%) [2]: 28% and 16%
Population Healthy Nuclei (%) [2]: 46% and 60%
Population Hoechst High Intensity Objects (%) [2]: 8% and 3%
Population Membrane Permeable-Phenotype (%) [2]: 23% and 10%
Population Mitochondria Different-Phenotype (%) [2]: 25% and 30%
Population Mitotic Cells (%) [2]: 35% and 28%
Population Normal (%) [2]: 91% and 96%
Population Pyknosed Nuclei (%) [2]: 24% and 23%
Population Tubulin-Different-Phenotype (%) [2]: 16% and 14%
Total Cell Count [2]: 200 and 94
Population Apoptotic (%) [4]: 69% and 58%
Population Fragmented Nuclei (%) [4]: 33% and 25%
Population Healthy Nuclei (%) [4]: 36% and 48%
Population Hoechst High Intensity Objects (%) [4]: 4%
Population Membrane Permeable-Phenotype (%) [4]: 21% and 15%
Population Mitochondria Different-Phenotype (%) [4]: 44% and 34%
Population Mitotic Cells (%) [4]: 30% and 41%
Population Normal (%) [4]: 95%
Population Pyknosed Nuclei (%) [4]: 29% and 26%
Population Tubulin-Different-Phenotype (%) [4]: 13% and 18%
Total Cell Count [4]: 198 and 95
Population Apoptotic (%) [6]: 76% and 70%
Population Fragmented Nuclei (%) [6]: 35% and 27%
Population Healthy Nuclei (%) [6]: 30% and 31%
Population Hoechst High Intensity Objects (%) [6]: 12% and 8%
Population Membrane Permeable-Phenotype (%) [6]: 27% and 14%
Population Mitochondria Different-Phenotype (%) [6]: 29% and 50%
Population Mitotic Cells (%) [6]: 23% and 29%
Population Normal (%) [6]: 87% and 91%
Population Pyknosed Nuclei (%) [6]: 33% and 41%
Population Tubulin-Different-Phenotype (%) [6]: 16% and 25%
Total Cell Count [6]: 203 and 98
